Measurements reported in ChEMBL document CHEMBL4020709, “4-Indolyl-N-hydroxyphenylacrylamides as potent HDAC class I and IIB inhibitors in vitro and in vivo” (Eur J Med Chem, 2017).
Calls of active or inactive are those of the source. The calls are words filed in the database; no cut-off is given here.

Assays:
[1] = Inhibition of HDAC in human HeLa cell nuclear extract using […] as substrate after 30 mins by fluorescence assay; type: cell-free
In short: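 HeLa nuclear extract was incubated with fluorometric HDAC substrate in assay buffer at 37°C for 30 min. Lysine developer was then added for a further 30 min at 37°C. Fluorescence was read at ex 355/em 460 nm. Negative controls lacked extract, substrate, or both.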

A549 = experiment: cells; type: functional; conditions: Homo sapiens, A549, 48 h
MDA-MB-231 = experiment: cells; type: functional; conditions: Homo sapiens, MDA-MB-231, 48 h
ASPC1 = experiment: cells; type: functional; conditions: Homo sapiens, ASPC1, 48 h
PC-3 [2] = experiment: cells; type: functional; conditions: Homo sapiens, PC-3, 48 h
Histone deacetylase 4 = Histone deacetylase 4 (Homo sapiens, UniProt P56524); experiment: Inhibition of recombinant human full length HDAC4 using Fluor-de-Lys as substrate after 60 mins by spectrofluorimetric analysis
Histone deacetylase 2 = Histone deacetylase 2 (Homo sapiens, UniProt Q92769); experiment: Inhibition of recombinant human full length HDAC2 using Fluor-de-Lys as substrate after 60 mins by spectrofluorimetric analysis
Mus musculus [3] = experiment: In-vivo inhibition of HDAC in ip dosed nude mouse xenografted with human PC3 cells assessed as upregulation of acetyl-histone 3 expression by hematoxylin/eosin staining based immunohistochemical analysis; type: functional, organism-based
In short: (§1)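 PC3 xenograft tumors were formalin-fixed and paraffin-embedded, then sectioned. Sections were deparaffinized and rehydrated, and endogenous peroxidase was quenched with 3% H2O2. Antigen retrieval used pH 9 buffer at 80°C overnight, followed by blocking with fat-free milk. Primary antibody (acetyl-histone H3, HDAC1 or HDAC2) was applied at 4°C overnight, then secondary antibody, then Mayer's hematoxylin counterstain. Separate sections received H&E staining.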

PC-3 [4] = experiment: Antitumor activity against human PC3 cells xenografted in nude mouse assessed as tumor growth inhibition at 20 mg/kg, ip administered every other day for 18 days measured twice weekly; type: functional; conditions: PC-3, ip, 432 h, read-out: TGI
In short: (§2)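 Male nude mice were implanted s.c. in the flank with PC3 cells (1 × 10^7 per mouse) mixed with Matrigel. Dosing began at a tumor size of about 100 mm³ and was given i.p. every other day for 18 days. Tumors were measured by caliper twice weekly, and volume was calculated as length × width²/2. %TGI was derived from mean tumor volume against the vehicle group, compared by one-way ANOVA.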

PC-3 [5] = experiment: Antitumor activity against human PC3 cells xenografted in nude mouse assessed as tumor growth inhibition at 40 mg/kg, ip administered every other day for 18 days measured twice weekly; type: functional; conditions: PC-3, ip, 432 h, read-out: TGI; in short: as §2
PC-3 [6] = experiment: Antitumor activity against human PC3 cells xenografted in nude mouse assessed as reduction in tumor volume administered ip every other day for 18 days measured twice weekly; type: functional, organism-based; in short: as §2
Mus musculus [7] = experiment: Effect on HDAC1 expression in nude mouse xenografted with human PC3 cells at 20 and 40 mg/kg, ip administered every other day for 18 days measured twice weekly by hematoxylin/eosin staining based immunohistochemical analysis; type: functional, organism-based; in short: as §1
Histone deacetylase 1 = Histone deacetylase 1 (Homo sapiens, UniProt Q13547); experiment: Inhibition of recombinant human full length HDAC1 using Fluor-de-Lys as substrate after 60 mins by spectrofluorimetric analysis
Histone deacetylase 8 = biological target: T1, Histone deacetylase 8 (Homo sapiens, UniProt Q9BY41); experiment: Inhibition of recombinant human full length HDAC8 using Fluor-de-Lys as substrate after 60 mins by spectrofluorimetric analysis
T1 sequence (Q9BY41 whole entry): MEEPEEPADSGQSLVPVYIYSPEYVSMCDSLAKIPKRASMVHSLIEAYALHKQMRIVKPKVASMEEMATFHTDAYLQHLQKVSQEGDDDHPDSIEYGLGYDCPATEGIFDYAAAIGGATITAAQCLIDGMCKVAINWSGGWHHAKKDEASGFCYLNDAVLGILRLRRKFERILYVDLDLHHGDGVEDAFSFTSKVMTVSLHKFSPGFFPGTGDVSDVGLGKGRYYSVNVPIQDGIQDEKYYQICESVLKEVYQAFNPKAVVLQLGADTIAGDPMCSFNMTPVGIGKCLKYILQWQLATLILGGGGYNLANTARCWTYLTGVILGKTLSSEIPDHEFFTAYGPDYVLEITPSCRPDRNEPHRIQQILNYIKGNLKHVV

Mus musculus [8] = experiment: Toxicity in nude mouse xenografted with human PC3 cells assessed as weight loss at 20 to 40 mg/kg, ip administered every other day for 18 days; type: organism-based; conditions: in vivo, 432 h
In short: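 Male nude mice carried s.c. PC3 flank xenografts (1 × 10^7 cells with Matrigel). They received i.p. vehicle, 20 mg/kg or 40 mg/kg every other day for 18 days, and body weight (g) was tracked over the study.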

Mus musculus [9] = experiment: Downregulation of HDAC2 expression in nude mouse xenografted with human PC3 cells at 40 mg/kg, ip administered every other day for 18 days measured twice weekly by hematoxylin/eosin staining based immunohistochemical analysis; type: functional, organism-based; in short: as §1
Homo sapiens [10] = species: Homo sapiens; conditions: at 1 µM
[11] = biological target: T2, Protein deacetylase HDAC6 (Homo sapiens, UniProt Q9UBN7); experiment: Inhibition of recombinant human full length HDAC6 using Fluor-de-Lys as substrate after 60 mins by spectrofluorimetric analysis
T2 sequence (Q9UBN7 whole entry): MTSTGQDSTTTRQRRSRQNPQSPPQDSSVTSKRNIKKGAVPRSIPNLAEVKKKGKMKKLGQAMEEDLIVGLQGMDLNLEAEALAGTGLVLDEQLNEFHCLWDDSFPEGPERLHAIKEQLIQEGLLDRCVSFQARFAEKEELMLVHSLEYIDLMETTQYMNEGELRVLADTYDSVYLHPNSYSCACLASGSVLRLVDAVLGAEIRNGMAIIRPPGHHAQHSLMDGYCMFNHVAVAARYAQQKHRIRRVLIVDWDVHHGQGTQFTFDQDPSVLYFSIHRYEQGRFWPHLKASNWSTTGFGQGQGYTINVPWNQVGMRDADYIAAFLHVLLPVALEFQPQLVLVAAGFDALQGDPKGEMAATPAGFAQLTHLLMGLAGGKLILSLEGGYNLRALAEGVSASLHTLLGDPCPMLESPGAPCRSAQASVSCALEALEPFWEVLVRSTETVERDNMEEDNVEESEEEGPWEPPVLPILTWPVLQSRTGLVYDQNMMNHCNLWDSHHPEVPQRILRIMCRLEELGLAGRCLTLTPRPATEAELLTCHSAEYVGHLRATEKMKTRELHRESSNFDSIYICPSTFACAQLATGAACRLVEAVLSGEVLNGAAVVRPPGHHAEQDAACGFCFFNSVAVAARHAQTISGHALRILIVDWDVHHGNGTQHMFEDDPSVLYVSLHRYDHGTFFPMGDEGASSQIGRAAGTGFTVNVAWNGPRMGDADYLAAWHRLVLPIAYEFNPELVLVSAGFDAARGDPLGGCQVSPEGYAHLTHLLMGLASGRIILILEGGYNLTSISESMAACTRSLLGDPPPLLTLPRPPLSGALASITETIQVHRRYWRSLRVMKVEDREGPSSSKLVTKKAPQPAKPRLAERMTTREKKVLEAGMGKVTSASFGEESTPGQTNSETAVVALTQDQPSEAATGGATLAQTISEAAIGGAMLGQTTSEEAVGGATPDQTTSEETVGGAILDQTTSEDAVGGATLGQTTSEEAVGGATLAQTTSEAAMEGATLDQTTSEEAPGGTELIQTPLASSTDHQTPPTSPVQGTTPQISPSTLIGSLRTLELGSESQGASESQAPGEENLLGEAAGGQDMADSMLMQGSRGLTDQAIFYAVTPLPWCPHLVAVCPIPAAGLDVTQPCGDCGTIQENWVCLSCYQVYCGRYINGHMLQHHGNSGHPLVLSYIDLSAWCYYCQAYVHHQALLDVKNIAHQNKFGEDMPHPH

Homo sapiens [12] = species: Homo sapiens; conditions: at 1 µM; remark: listed apart in the source

Sequence of Histone deacetylase 4 (P56524 whole entry): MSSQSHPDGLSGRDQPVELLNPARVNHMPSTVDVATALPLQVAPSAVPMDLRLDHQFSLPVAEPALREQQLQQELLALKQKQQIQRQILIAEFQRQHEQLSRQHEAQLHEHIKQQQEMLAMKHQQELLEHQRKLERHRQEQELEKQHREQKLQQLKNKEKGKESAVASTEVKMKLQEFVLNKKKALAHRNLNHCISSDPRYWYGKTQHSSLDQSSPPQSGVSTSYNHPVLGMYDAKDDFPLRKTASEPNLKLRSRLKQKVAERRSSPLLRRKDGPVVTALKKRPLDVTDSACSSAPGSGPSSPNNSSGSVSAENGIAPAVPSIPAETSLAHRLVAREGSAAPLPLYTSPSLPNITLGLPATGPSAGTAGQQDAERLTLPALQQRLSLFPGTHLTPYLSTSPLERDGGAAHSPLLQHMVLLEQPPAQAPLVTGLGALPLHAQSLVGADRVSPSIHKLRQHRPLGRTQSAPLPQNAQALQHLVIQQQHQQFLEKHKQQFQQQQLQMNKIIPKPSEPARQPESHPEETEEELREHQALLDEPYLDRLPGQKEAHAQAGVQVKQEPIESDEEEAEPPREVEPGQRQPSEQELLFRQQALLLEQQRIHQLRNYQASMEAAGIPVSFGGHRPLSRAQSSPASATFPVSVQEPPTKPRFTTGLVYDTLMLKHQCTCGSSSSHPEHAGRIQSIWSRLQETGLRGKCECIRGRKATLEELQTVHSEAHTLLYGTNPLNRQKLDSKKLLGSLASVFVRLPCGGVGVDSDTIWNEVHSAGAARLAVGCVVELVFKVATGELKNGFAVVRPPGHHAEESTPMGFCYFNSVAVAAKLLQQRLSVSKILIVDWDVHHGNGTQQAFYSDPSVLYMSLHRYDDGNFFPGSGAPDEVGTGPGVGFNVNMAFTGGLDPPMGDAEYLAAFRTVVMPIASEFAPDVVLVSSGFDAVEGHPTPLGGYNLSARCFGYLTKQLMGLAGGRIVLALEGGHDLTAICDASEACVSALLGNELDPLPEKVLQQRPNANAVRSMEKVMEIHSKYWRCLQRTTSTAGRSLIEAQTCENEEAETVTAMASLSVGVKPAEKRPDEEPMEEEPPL
Sequence of Histone deacetylase 2 (Q92769 whole entry): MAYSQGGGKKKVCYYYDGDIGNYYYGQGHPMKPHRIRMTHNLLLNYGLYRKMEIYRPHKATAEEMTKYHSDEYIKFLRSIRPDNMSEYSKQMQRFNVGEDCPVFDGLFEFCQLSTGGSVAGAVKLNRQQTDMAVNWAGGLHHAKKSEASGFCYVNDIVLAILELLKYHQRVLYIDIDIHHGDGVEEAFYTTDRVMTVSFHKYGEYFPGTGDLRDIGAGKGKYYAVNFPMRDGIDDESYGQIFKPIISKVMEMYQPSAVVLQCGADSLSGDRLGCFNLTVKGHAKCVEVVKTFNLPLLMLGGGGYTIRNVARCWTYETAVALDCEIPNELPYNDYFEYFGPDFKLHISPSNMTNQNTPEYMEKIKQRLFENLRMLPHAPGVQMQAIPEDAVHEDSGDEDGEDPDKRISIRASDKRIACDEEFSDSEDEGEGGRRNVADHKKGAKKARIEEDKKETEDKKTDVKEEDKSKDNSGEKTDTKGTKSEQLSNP
Sequence of Histone deacetylase 1 (Q13547 whole entry): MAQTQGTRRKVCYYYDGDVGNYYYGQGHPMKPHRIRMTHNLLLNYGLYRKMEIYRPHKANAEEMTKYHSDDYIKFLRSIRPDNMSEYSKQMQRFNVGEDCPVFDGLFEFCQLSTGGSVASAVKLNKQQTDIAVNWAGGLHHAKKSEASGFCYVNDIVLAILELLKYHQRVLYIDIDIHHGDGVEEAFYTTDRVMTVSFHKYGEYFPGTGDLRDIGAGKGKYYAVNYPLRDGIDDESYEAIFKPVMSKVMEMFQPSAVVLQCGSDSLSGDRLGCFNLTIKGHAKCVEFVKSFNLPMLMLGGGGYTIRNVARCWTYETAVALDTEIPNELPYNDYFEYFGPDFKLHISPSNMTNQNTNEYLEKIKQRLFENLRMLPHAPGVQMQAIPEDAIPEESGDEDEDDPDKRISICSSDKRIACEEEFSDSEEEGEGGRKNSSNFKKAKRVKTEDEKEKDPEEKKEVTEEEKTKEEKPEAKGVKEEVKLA

SMILES	IC50 [1] [nM]	GI50 (A549) [nM]	GI50 (MDA-MB-231) [nM]	GI50 (ASPC1) [nM]	GI50 (PC-3 [2]) [nM]	also measured
O=C(/C=C/c1cccc(S(=O)(=O)NCCc2ccc3[nH]ccc3c2)c1)NO	52.2	820	2470	2780	330	–
O=C(CCCCCCC(=O)Nc1ccccc1)NO [VORINOSTAT]	131	–	–	–	–	–
O=C(/C=C/c1ccc(S(=O)(=O)NCc2cccc3[nH]ccc23)cc1)NO	7.17	1650	3550	4560	860	–
O=C(/C=C/c1ccc(S(=O)(=O)Nc2cccc3[nH]ccc23)cc1)NO	> 1000	> 10000	> 10000	> 10000	3490	–
COc1ccc(S(=O)(=O)n2ccc3c(CCNS(=O)(=O)c4ccc(/C=C/C(=O)NO)cc4)cccc32)cc1	60	4350	5850	12500	2880	–
O=C(/C=C/c1ccc(S(=O)(=O)NCCc2ccc3[nH]ccc3c2)cc1)NO	76.1	600	9910	3970	310	–
O=C(/C=C/c1cccc(S(=O)(=O)Nc2ccccc2)c1)NO [BELINOSTAT]	81	230	280	650	310	IC50 (Histone deacetylase 4): > 1000 nM
O=C(/C=C/c1cccc(S(=O)(=O)NCCc2cccc3[nH]ccc23)c1)NO	30.4	870	2060	3850	310	–
Nc1ccccc1NC(=O)c1ccc(CNC(=O)OCc2cccnc2)cc1 [ENTINOSTAT]	> 1000	5760	1410	6900	430	–
O=C(/C=C/c1ccc(S(=O)(=O)NCCc2cccc3[nH]ccc23)cc1)NO	8.56	250	320	240	140	IC50 (Histone deacetylase 2): 0.9 nM; Activity (Mus musculus [3]): Dose-dependent effect; inhibition in vivo at 20 mg/kg (PC-3 [4]): 51.6%; inhibition in vivo at 40 mg/kg (PC-3 [5]): 62.2%; Activity (PC-3 [6]): Dose-dependent effect; IC50 (Histone deacetylase 4): > 100 nM; Activity (Mus musculus [7]): inactive; IC50 (Histone deacetylase 1): 1.28 nM; IC50 (Histone deacetylase 8): > 100 nM; Activity (Mus musculus [8]): Non-Toxic; Activity (Mus musculus [9]): Active; inhibition (Homo sapiens [10]): Active; IC50 [11]: 8.32 nM; inhibition (Homo sapiens [12]): Active
Cn1ccc2c(CCNS(=O)(=O)c3ccc(/C=C/C(=O)NO)cc3)cccc21	14.3	250	80	160	150	IC50 (Histone deacetylase 2): 0.53 nM; IC50 (Histone deacetylase 4): > 100 nM; IC50 (Histone deacetylase 1): 1.34 nM; IC50 (Histone deacetylase 8): > 100 nM; IC50 [11]: 6.8 nM
